Published values from different studies.
Protocols differ between the studies behind these lines.

O=C(Nc1ccccc1)Nc1ccc(Oc2nnc(-c3ccc(Cl)cc3)c3ccccc23)cc1  cell death (HepG2; cell growth or viability; MTT; 0.625 µM): 94.7%
CC(C)(C)c1cnc(CSc2cnc(NC(=O)C3CCN(C(=O)COCCOCCSc4cccc5c4C(=O)N(C4CCC(=O)NC4=O)C5=O)CC3)s2)o1 (stereo not drawn)  viability (HH; cell growth or viability; CCK-8; 0.4 µM): 47.3%
Nc1ncnc2c1c(/C=C/C(=O)N1CCCC1)nn2CC1CCCC1  EC50 (OE33; cell growth or viability; resazurin; 5 days): > 30000 nM
CC(C)(C)c1cnc(CSc2cnc(NC(=O)C3CCN(CCCCCCCSc4cccc5c4C(=O)N(C4CCC(=O)NC4=O)C5=O)CC3)s2)o1 (stereo not drawn)  viability (HH; cell growth or viability; CCK-8; 50 nM): 96%
Cc1sc2c(c1C)C(c1ccc(Cl)cc1)=N[C@@H](CC(=O)NCCCCCCCCNC(=O)COc1cccc3c1C(=O)N(C1CCC(=O)NC1=O)C3=O)c1nnc(C)n1-2 (stereo partly drawn)  IC50 (Ramos; cell growth or viability; ATP luminescence; 72 h): 12 nM
CC(=NNC(=O)c1ccccc1)c1ccc(Nc2nnc(-c3ccc(Cl)cc3)c3ccccc23)cc1  cell death (HepG2; cell growth or viability; MTT; 2.5 µM): 95.8%
C[C@H]1Oc2cc(cnc2N)-c2c(nn(C)c2C#N)CN(C)C(=O)c2ccc(F)cc21  IC50 (A-431; cell growth or viability): > 10000 nM
CC(=NNC(=O)c1ccccc1Cl)c1ccc(Nc2nnc(-c3ccc(Cl)cc3)c3ccccc23)cc1  cell death (HepG2; cell growth or viability; MTT; 0.312 µM): 19.8%
CNc1ncc2c(/C=C/C(=O)N3CCC(OC)CC3)nn(Cc3cccc(OC)c3)c2n1  EC50 (OE33; cell growth or viability; resazurin; 5 days): 2890 nM
CC(C)(C)c1cnc(CSc2cnc(NC(=O)C3CCN(CCCCSc4cccc5c4C(=O)N(C4CCC(=O)NC4=O)C5=O)CC3)s2)o1 (stereo not drawn)  viability (HH; cell growth or viability; CCK-8; 10 nM): 105%
O=C(Nc1ccccc1)Nc1cccc(Br)c1  IC50 (LAD2; degranulation): 22100 nM
O=C(Nc1ccc(Oc2nnc(-c3ccc(Cl)cc3)c3ccccc23)cc1)c1ccccc1  cell death (HepG2; cell growth or viability; MTT; 0.156 µM): 45.6%
CCOC(=O)c1nn(-c2cccc(Cl)c2)/c(=N/N=C(\C)c2ccc(NC(=O)c3ccc(Cl)cc3)cc2)s1  viability (HepG2; cell growth or viability; MTT; 0.156 µM): 24.6%
COC(=O)/C=C/c1nn(CC2CCCC2)c2ncnc(N)c12  EC50 (OE33; cell growth or viability; resazurin; 5 days): > 30000 nM
S=C(Nc1ccccc1)Nc1ccc(Oc2nnc(-c3ccc(Cl)cc3)c3ccccc23)cc1  viability (HepG2; cell growth or viability; MTT; 1.25 µM; 24 h): 57.1%
CNc1ncc2c(/C=C/C(=O)N3CCC(OC)CC3)nn(Cc3ccc(C)cc3)c2n1  EC50 (OE33; cell growth or viability; resazurin; 5 days): 2490 nM
CC(C)(C)c1cnc(CSc2cnc(NC(=O)C3CCN(CCCCCCCCSc4cccc5c4C(=O)N(C4CCC(=O)NC4=O)C5=O)CC3)s2)o1 (stereo not drawn)  viability (HH; cell growth or viability; CCK-8; 0.25 µM): 0%
CNc1ncc2c(/C=C/C(=O)N3CCC(OC)CC3)nn(Cc3ccc(C(F)(F)F)cc3)c2n1  EC50 (OE33; cell growth or viability; resazurin; 5 days): 1320 nM
O=C(C=Cc1ccccc1)Nc1ccc(Oc2nnc(-c3ccc(Cl)cc3)c3ccccc23)cc1  cell death (HepG2; cell growth or viability; MTT; 2.5 µM): 87.9%
CNc1ncc2c(/C=C/C(=O)N3CCC(c4ccccc4)CC3)nn(CC3CCCC3)c2n1  EC50 (OE33; cell growth or viability; resazurin; 5 days): > 30000 nM
C=CC(=O)NC1CCN(c2ncc3ncnc(Nc4ccc(Oc5ccc6c(c5)ncn6C)c(C)c4)c3n2)CC1  EC50 (DMS-273; cell growth or viability): 338 nM
